From PubChem
Rad51 HR inh: Rad51 (human) homologous recombination inhibition; Q06609; hRad51 DNA strand exchange, fluorescence dequenching; inhibition, % at 10 µM; actives 0.085% (n = 200,000);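 active = inhibition above 40% at the single screening dose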;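 also: 0% = DMSO control wells and 100% = blanks with heterologous ssDNA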
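Read-out basis: percent inhibition relative to plate controls and blanks / Assay system: human Rad51 nucleoprotein filaments preassembled on unlabelled ssDNA / Timing: filaments 15 min 37 °C, then compound 30 min / Control set: per-plate controls and blanks / Technique: fluorescence dequenching at 485/520 nm / Compound: 10 µM final, single point / Also added: Fluorescein- and BHQ1-tagged 47-mer duplex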
Autophagy HCS: modulators of autophagy | MEF GFP-LC3 puncta imaging; test concentration mostly 10 µM | calls only at 10 µM (by protocol) | actives 0.98% (n = 190,000) | AID 463193;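 active = percentage of spot-positive cells more than 3 SD above its plate mean, without a fluorescence outlier flag or 80% toxicity; inconclusive = no clear call, values can overlap the other calls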;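 also: spot-positive cell cutoff set from DMSO-treated cells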
Ins promoter up: MIN6 insulin promoter up-regulation | AID 1625 | z-score at 5 µM | actives 0.3% (n = 190,000) | MIN6 insulin promoter-GFP reporter, high-content imaging; active compounds read high;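 active = z-score above 3 at 5 µM with at least 500 cells counted in the well; inconclusive = wells under 500 cells, flagged as cytotoxic or low count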
SKKanGAS inh: inhibitors of SKKanGAS S. pyogenes growth in kanamycin (SK-promoter or general growth effect) | actives 1.3% (n = 300,000) | inhibition, % at 7.5 µM | BacTiter-Glo, 6 h | AID 1662;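 active = mean replicate score, as percent of positive control median, at least 50; inconclusive = mean below 50 but one replicate at or above 50; inactive = mean and every replicate below 50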;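 also: strain carries kanamycin resistance gene driven by streptokinase promoter and grows in 40 µg/ml kanamycin; loss of luminescence reflects streptokinase promoter inhibition or plain growth inhibition; 0% = median of DMSO wells and 100% = positive control at its reference dose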
KCC2 mod: modulators of human KCC2 chloride dependent transport. KCC2 cells, thallium flux FluoZin-2 fluorescence. B-score of Tl+ flux slope (higher = more flux/activation; lower = inhibition) at 10 µM. actives 2.2% (n = 190,000). AID 1456;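 active = thallium flux slope and its plate-corrected score both differing from the plate sample mean at a set confidence after two filtering rounds, in either direction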;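 also: slope of fluorescence scaled to starting intensity during 10 to 20 s after thallium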
Target sequence (Q9H2X9 whole entry, looked up): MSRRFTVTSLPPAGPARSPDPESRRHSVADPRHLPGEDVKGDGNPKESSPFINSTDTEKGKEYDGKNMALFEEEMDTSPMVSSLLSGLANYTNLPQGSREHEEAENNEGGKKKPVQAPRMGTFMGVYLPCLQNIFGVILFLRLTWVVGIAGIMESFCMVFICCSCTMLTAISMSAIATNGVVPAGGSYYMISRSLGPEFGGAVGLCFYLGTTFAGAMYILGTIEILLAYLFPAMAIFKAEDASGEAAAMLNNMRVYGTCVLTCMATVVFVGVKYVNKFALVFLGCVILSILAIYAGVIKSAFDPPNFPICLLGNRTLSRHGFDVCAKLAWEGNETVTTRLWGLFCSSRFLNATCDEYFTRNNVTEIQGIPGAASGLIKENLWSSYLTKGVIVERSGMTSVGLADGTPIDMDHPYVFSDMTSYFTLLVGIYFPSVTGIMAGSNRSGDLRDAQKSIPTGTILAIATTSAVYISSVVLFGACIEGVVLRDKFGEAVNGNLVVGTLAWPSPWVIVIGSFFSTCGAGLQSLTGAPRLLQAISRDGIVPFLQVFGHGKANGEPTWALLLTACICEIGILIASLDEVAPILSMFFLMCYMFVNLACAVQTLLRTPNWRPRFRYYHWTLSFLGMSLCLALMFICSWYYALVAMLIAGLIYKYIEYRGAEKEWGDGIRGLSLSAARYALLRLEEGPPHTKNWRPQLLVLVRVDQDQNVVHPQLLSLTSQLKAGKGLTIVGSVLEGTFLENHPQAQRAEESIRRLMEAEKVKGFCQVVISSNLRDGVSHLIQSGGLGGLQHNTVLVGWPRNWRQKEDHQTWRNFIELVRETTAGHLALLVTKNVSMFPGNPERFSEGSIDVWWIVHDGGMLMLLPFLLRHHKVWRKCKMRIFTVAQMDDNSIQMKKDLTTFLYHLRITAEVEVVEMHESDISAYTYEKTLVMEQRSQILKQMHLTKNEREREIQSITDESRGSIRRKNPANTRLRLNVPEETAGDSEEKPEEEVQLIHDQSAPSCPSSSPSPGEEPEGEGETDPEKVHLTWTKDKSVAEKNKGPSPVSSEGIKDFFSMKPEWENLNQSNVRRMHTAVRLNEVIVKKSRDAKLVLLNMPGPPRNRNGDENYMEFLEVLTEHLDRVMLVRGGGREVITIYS
WT yeast gro inh: growth inhibition of WT yeast, mitochondrial fusion screen | actives 2.1% (n = 190,000) | AID 1362 | mitochondrial fusion phenotypic screen, WT strain | inhibition, % at 10 µM; in the data active = inhibition above about 58%; tested in S. cerevisiae
KCC2 sec1: confirmation of human KCC2 transport modulators; normalised thallium flux (F/F0 slope) at 10 µM; AID 1713; HEK293-KCC2, thallium flux, FluoZin2 fluorescence; active compounds read high; actives 15% (n = 3,700); shares compounds with KCC2 mod;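 active = thallium flux slope above the same plate's solvent-only control mean plus 3 SD; inconclusive = the two replicate wells disagree; inactive = no significant difference from solvent-only control wells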
KCC2 bumet counter: bumetanide-insensitive thallium flux in KCC2 cells with ouabain, counter-screen | shares compounds with KCC2 mod | HEK293-KCC2 + bumetanide/ouabain, thallium flux FluoZin2; active compounds read high | normalized thallium flux at 10 µM | actives 49% (n = 3,700) | AID 1714;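 active = thallium entry rate above the same plate's blocked-transporter control wells by more than 3 SD; inconclusive = the two repeat wells disagree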;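 also: raw slope of fluorescence over initial fluorescence between 10 and 20 s after thallium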
KCC2 secondary2: KCC2 (human) modulation, second secondary assay. HEK293-KCC2, thallium flux FluoZin2 fluorescence; actives lie on both sides; F/F0 rise rate, 10–20 s post-thallium. normalized thallium flux at 10 µM. shares compounds with KCC2 mod. actives 23% (n = 3,700);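 active = thallium flux slope more than 3 SD above or below the plate's solvent-only control mean, mostly below; inconclusive = the two repeat wells disagreed; inactive = no significant shift from solvent-only controls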;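 also: raw slope with 0.1% DMSO as baseline and bumetanide as block control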
HEK293 Tl flux: parental HEK flux effect, counter-screen; shares compounds with KCC2 mod; HEK293 parental cells, thallium flux FluoZin2, ouabain; baseline-ratio fluorescence slope, 10–20 s after thallium; thallium flux rate (normalised fluorescence) at 10 µM; actives 46% (n = 3,700);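 active = thallium flux rate significantly above the same plate's solvent-only control wells, beyond their mean plus 3 SD; inconclusive = the two replicate wells gave conflicting results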
KCC2 ouabain: confirmation of human KCC2 modulators with ouabain. shares compounds with KCC2 mod. HEK293-KCC2, thallium flux FluoZin2 fluorescence; bidirectional: low = inhibitor, high = activator. raw Tl+ flux slope (below DMSO = inhibition, above = activation) at 10 µM. actives 48% (n = 3,700);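 active = thallium flux slope beyond 3 SD from same-plate DMSO control mean in most replicates, usually higher, sometimes lower; inconclusive = repeat tests gave conflicting results; inactive = no significant difference from controls in most replicates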;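 also: slope of initial-normalized fluorescence between seconds 10 and 20 after thallium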
HEK counter2: acts in parental HEK cells, second KCC2 counter-screen; actives 33% (n = 3,700); HEK293 parental, thallium flux FluoZin-2 fluorescence slope; shares compounds with KCC2 mod; thallium flux slope at 10 µM;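 active = thallium flux slope above the same plate's solvent-control mean plus 3 SD in both duplicate wells; inconclusive = duplicate wells that disagreed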;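 also: run without ouabain in cells lacking the KCC2 cotransporter; slope of fluorescence scaled to its starting value between 10 and 20 s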
The depositor's hits bear a star; i = inactive; ? = inconclusive; . = no result given; + = active, no number; ! = a repeat was not active. Rows were chosen to be rich in hits. Some 4.2% of all compounds tested hit in one or more screens of this group.

SMILES	Rad51 HR inh	Autophagy HCS	Ins promoter up	SKKanGAS inh	KCC2 mod	WT yeast gro inh	KCC2 sec1	KCC2 bumet counter	KCC2 secondary2	HEK293 Tl flux	KCC2 ouabain	HEK counter2
S=c1[nH]nc(-c2ccco2)n1/N=C/c1cccc(Cl)c1	.	.	-0.21	23	9.2*	.	0.018	0.014*	0.031	0.012*	0.022*	0.016*
COc1cc2c(cc1OC)C(c1cccs1)CC(=O)N2 (centres undefined)	-4	i	0.39	0	.	3	0.0063	0.0047	0.029	0.0081	0.019	0.011
Cc1cccc(-c2nc(CS(=O)CC(=O)N3CCc4ccccc4C3)c(C)o2)c1 (centres undefined)	3	i	1.1	-1	.	7	0.0074	0.0053	?	0.007	?	0.01
Cc1cccc2c(SCC(N)=O)nc(-c3ccccc3)nc12	.	.	.	-4	.	.	.	.	.	.	.	.
O=C(c1ccc(COc2ccccc2Cl)o1)N1CCN(Cc2ccc3c(c2)OCO3)CC1	-11	+!	-0.19	-1	-1.6	39	0.007	0.0056	0.029	0.0062	?	0.01
O=C(NC(=S)Nc1ccccc1N1CCCC1)c1cccc(F)c1	1	i	-0.39	-5	39*	21	0.0062	0.062*	0.043*	0.027*	0.046*	0.028*
CN1/C(=C/C(=O)c2nc(S(C)(=O)=O)ncc2Cl)C(C)(C)c2ccccc21	-5	i	-0.38	-32	-7.2*	0	0.0061	?	0.022*	?	0.013*	0.01
c1ccc(-c2n[nH]c3ccccc23)cc1	-1	i	0.49	0	-2.9*	8	0.0077	0.0061	0.03	0.0066	0.02	0.0096
COc1ccc(/C=C2\CCCC(C(=O)C(F)(F)F)=C2O)cc1	3	i	0.14	-2	.	19	0.0094	0.024*	0.03	0.011*	0.034*	0.01*
Cc1ccc(S(=O)(=O)NCc2cn3c(C)csc3n2)cc1	-5	i	-0.66	-15	-0.038	0	.	.	.	.	.	.
O=C(NCc1cccnc1)c1ccc(COc2ccc(Cl)cc2Cl)o1	32	i	.	-20	-4.4*	20	0.0098	0.0072	0.029*	0.0036	0.015*	0.011
O=C(CSc1nc(-c2ccccc2)nc2ccc(F)cc12)Nc1ccc(C(=O)O)cc1	2	i	0.05	.	0.37	-4	.	.	.	.	.	.
CCOC(=O)c1c(C)n(S(=O)(=O)c2ccc(C)cc2)c2ccc(O)c(C(=O)O)c12	.	.	.	28	.	.	.	.	.	.	.	.
Cc1nc(N2CCOCC2)c2c(C)c(C(=O)Nc3ccccc3C(F)(F)F)sc2n1	-8	i	0.04	-8	-0.37	20	.	.	.	.	.	.
ONC(=Nc1ccccc1Cl)c1c(F)cccc1F	.	.	.	-1	.	.	.	.	.	.	.	.
CCC12CC3CC(C1)CC(C(=O)NNC(N)=O)(C3)C2	6	.	-0.14	-7	1.9	.	.	.	.	.	.	.
CC1=NN(C(N)=S)C(=O)C1N=Nc1ccc(Cl)cc1 (centres undefined)	.	.	.	3	.	.	.	.	.	.	.	.
CCSc1nc(=S)cc(C)[nH]1	.	.	0.5	-5	46*	.	0.027*	0.052*	?	0.034*	0.043*	0.018*
Cc1cccc(-n2c(=S)[nH]c3sc4c(c3c2=O)CCc2ccccc2-4)c1	6	i	.	3	21*	27	0.02*	0.046*	0.035	0.04*	0.043*	0.018*
Cc1ccccc1NC(=O)C(C)n1c2ccccc2c2nc(=O)cc(C)n21 (centres undefined)	-9	.	-0.62	-2	-0.03	.	.	.	.	.	.	.
CCOC(=O)N1CCN(Cc2nc(N)nc(Nc3ccc(OC)cc3)n2)CC1	-3	i	.	-6	.	2	.	.	.	.	.	.
COc1ccc(NC(=O)CC2SC(=N)N(c3ccccc3)C2=O)c(OC)c1 (centres undefined)	3	i	-0.43	-2	-1.1	-9	.	.	.	.	.	.
O=C(NC(=S)Nc1ccc(O)cc1)c1ccccc1Cl	-5	i	-0.16	1	0.71	0	.	.	.	.	.	.
CN1C(=O)/C(=C/c2cc(C(C)(C)C)c(O)c(C(C)(C)C)c2)NC1=S	4	i	-0.81	15	12*	34	0.01	0.018*	0.034	0.013*	0.025	0.012*
COc1ccc(Cl)cc1NC(=O)CC(C)=O	12	i	0.61	-4	7.3*	8	?	?	0.033	0.0081	0.023	0.011
SMILES	Rad51 HR inh	Autophagy HCS	Ins promoter up	SKKanGAS inh	KCC2 mod	WT yeast gro inh	KCC2 sec1	KCC2 bumet counter	KCC2 secondary2	HEK293 Tl flux	KCC2 ouabain	HEK counter2
O=C(N=Nc1ccc(NOC(=O)c2ccccc2Br)cc1)c1ccccc1O	-1	i	0.08	41	4.2*	42	0.0097	0.021*	0.029	0.013*	?	0.0097
CN(C)c1nc(=NCc2ccco2)ss1	13	.	-3	38	45*	.	0.037*	0.06*	0.041	?	0.052*	?
S=c1[nH]nc(-c2ccco2)n1/N=C/C(Cl)=C/c1ccccc1	5	.	0.26	26	34*	.	0.016*	0.14*	0.038	0.029*	0.067*	0.015*
CCOC(=O)c1[nH]c(C)c(C(=O)N2CCN(c3ccccc3)CC2)c1C	-1	i	0.46	-13	.	-2	.	.	.	.	.	.
CC1=Nc2ccccc2/C1=C\c1nc(-c2ccccc2)oc1O	21	i	-1	28	0.53	9	.	.	.	.	.	.
CC1CCCCN1S(=O)(=O)c1ccc(C(=O)Nc2nnc(C3=COCCO3)o2)cc1 (centres undefined)	.	.	.	16	.	.	.	.	.	.	.	.
O=C1C[C@@H](c2ccccc2)Oc2cc(O)cc(O)c21	0	.	.	1	.	.	.	.	.	.	.	.
CCN(CC)C(=S)NC(=O)c1ccc(F)cc1	6	i	0.29	6	34*	10	0.008	0.052*	0.049*	0.033*	0.047*	0.042*
Cc1cc(=O)n2nc(N3CCC(C(=O)NCc4ccccc4Cl)CC3)sc2n1	.	.	.	5	.	.	.	.	.	.	.	.
